This note sets out measurements from ChEMBL document CHEMBL1147105, “In vitro and in vivo activities of PD 0305970 and PD 0326448, new bacterial gyrase/topoisomerase inhibitors with potent antibacterial activities versus multidrug-resistant gram-positive and fastidious organism groups” (2007).

Assay [1] deals with Streptococcus pyogenes. Description: Antibacterial efficacy against Streptococcus pyogenes C203 infected orally dosed CD1 mouse model. The class given is functional. The settings on record: C203, po. An outline of the steps:
(§1)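 Sepsis model in female CD1 mice (6–8 weeks, 18–22 g). Lethal i.p. challenge (0.5 ml) at ≥100 median lethal doses. Streptococci were given in Todd-Hewitt broth; other organisms were given with 20% hog gastric mucin. A single oral gavage dose (0.5 ml, in 0.5% methylcellulose) was given at the time of challenge. The PD50 (mg/kg) was calculated by probit analysis.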

The test system of assay [2] is Streptococcus pneumoniae. Description: Antibacterial efficacy against Streptococcus pneumoniae SVI infected orally dosed CD1 mouse model. The settings on record: po. The class given is functional. Summed up: as §1
Assay [3] concerns Streptococcus pneumoniae. Description: Bactericidal activity against Streptococcus pneumoniae SV1 at 2 ug/ml by time-kill study. In kind it is functional, organism-based. An outline of the steps:
(§2)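 Time-kill in 10 ml of cation-adjusted Mueller-Hinton broth with 3% lysed horse blood, without agitation. Multiples of MIC tested. Samples taken at 0, 2, 4, 6 and 24 h and plated on tryptic soy agar with 5% sheep blood after ≥250-fold dilution, detection limit 10 CFU/ml. Counts read after 24 h at 35°C. Bactericidal defined as a ≥3 log10 drop from the starting inoculum within 24 h.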

The test system of a further assay is Enterococcus faecalis. Description: Antibacterial efficacy against Enterococcus faecalis MGH2 infected orally dosed CD1 mouse model. The class given is functional. Summed up: as §1
Assay [4] has as its system Staphylococcus aureus. The assay can be described thus: Antibacterial efficacy against ciprofloxacin and methicillin-resistant Staphylococcus aureus SA2017 infected orally dosed CD1 mouse model. In kind it is functional. Summed up:
as §1

Assay [5] concerns Streptococcus pneumoniae. Description: Bactericidal activity against Streptococcus pneumoniae SV1 at 0.008 ug/ml by time-kill study. The class given is functional, organism-based. Summed up:
as §2

Assay [6] deals with Staphylococcus aureus. The assay can be described thus: Antibacterial efficacy against methicillin-susceptible Staphylococcus aureus UC76 infected orally dosed CD1 mouse model. The class given is functional. The settings on record: UC76, po. An outline of the steps:
as §1

Assay [7] relates to Streptococcus pyogenes. The assay can be described thus: Bactericidal activity against Streptococcus pyogenes C203 at 0.008 ug/ml by time-kill study. In kind it is functional, organism-based. Summed up: as §2
Assay [8] deals with Streptococcus pyogenes. The assay can be described thus: Bactericidal activity against Streptococcus pyogenes C203 at 2 ug/ml by time-kill study. In kind it is functional, organism-based. Summed up:
as §2

Assay [9] deals with Staphylococcus aureus. Description: Antibacterial efficacy against methicillin-resistant Staphylococcus aureus SA1417 infected orally dosed CD1 mouse model. In kind it is functional. Summed up: as §1

Converted amounts (≈) assume the structure as drawn. The source made the active and inactive calls. Where only a bound is given, the exact number is not on record here.

Usually MIC stands for the lowest concentration that inhibits growth of the organism. A low value points to greater potency. Consider `O=C(O)c1cn(C2CC2)c2cc(N3CCNCC3)c(F)cc2c1=O` [CIPROFLOXACIN], for which the MIC was 0.5 µg/mL (≈ 1.51 µM) against Streptococcus pyogenes [1]; 2 µg/mL (≈ 6.04 µM) with Streptococcus pneumoniae [2]; 0.5 µg/mL (≈ 1.51 µM) in the assay with Enterococcus faecalis; greater than 64 µg/mL in the assay on Staphylococcus aureus [4]; 0.06 µg/mL (≈ 0.181 µM) with Staphylococcus aureus [6]; 0.5 µg/mL (≈ 1.51 µM) against Staphylococcus aureus [9]. For the same molecule, the ED50 with Streptococcus pyogenes [1] (read-out: PD50) is greater than 100 mg/kg; with Streptococcus pneumoniae [2] (read-out: PD50), greater than 100 mg/kg; with Staphylococcus aureus [4] (read-out: PD50), greater than 100 mg/kg; in the assay on Staphylococcus aureus [6] (read-out: PD50) it was 9.1 mg/kg; in the assay on Staphylococcus aureus [9] (read-out: PD50), 18 mg/kg. For the same molecule, the result with Streptococcus pneumoniae [3], with Streptococcus pneumoniae [5], in the assay with Streptococcus pyogenes [7] and in the assay on Streptococcus pyogenes [8] was Active.
